ChEMBL document CHEMBL1147826, “Activity of B-nor analogues of neurosteroids on the GABA(A) receptor in primary neuronal cultures” (J Med Chem, 2006)
Calls of active or inactive are those of the source. No cut-off for these calls is given here.

Columns and labels:
[1] = target: T1, GABA-A receptor; anion channel (Mus musculus) (UniProt Q8BHJ7+P26048+Q8QZW7+P50571+Q9R0Y8+P22723+A2AMW3+P62812+Q9JLF1+P26049+P22933+Q9D6F4+P63080+P27681+P16305); assay: Effect on 36chloride ion influx in mouse embryo cortical neurons in absence of GABA-A at 10 uM relative to basal value; assay type: functional
Outline: (§1)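 Primary cortical neurons from 16-day mouse embryos, cultured 7-9 days with 5 µM fluorodeoxyuridine/20 µM uridine to block glia. 45 min preincubation in Earle's salt solution pH 7.4 at 36.8 °C, then 10 min at room temperature. 7 s uptake of 36Cl (0.2-0.7 µCi/mL) with or without 5 µM GABA plus steroid. Basal uptake measured without GABA or steroid. Lysate counted by scintillation.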

Cortical neurone [2] = assay: Loss of viability of cortical neuron at 10 uM after 72 hrs; assay type: functional, cell-based; conditions: Mus musculus
Outline: (§2)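 Mouse embryonic cortical neuron cultures exposed to steroid at 10 µM for 72 h, or 100 µM for 24 or 72 h. MTT (250 µg/mL in HEPES buffer) for 15 min at 37 °C, formazan dissolved in 5% SDS and read at 560 nm. Expressed as % of untreated controls. Two independent experiments in triplicate.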

Cortical neurone [3] = assay: Loss of viability of cortical neuron at 100 uM after 24 hrs; assay type: functional, cell-based; conditions: Mus musculus; outline: as §2
[4] = target: T1, GABA-A receptor; anion channel (Mus musculus); assay: Effect on GABA-A-induced 36chloride ion influx in mouse embryo cortical neurons at 10 uM relative to basal value; assay type: functional; outline: as §1
[5] = target: GABA-A receptor; anion channel; assay: (§3) Increase in [3H]flunitrazepam binding to GABA-A receptor in mouse embryo cortical neurons; assay type: protein-complex assay
Outline: (§4)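 Intact mouse embryonic cortical neurons at 7-9 days in vitro, washed into HEPES buffer pH 7.3. Incubated 30 min at 25 °C with 1.3-2.0 nM [3H]flunitrazepam and steroid (1 nM-30 µM, DMSO <0.5% final). Nonspecific binding taken with 20 µM diazepam; 100 µM GABA as positive control. Data as % of control binding. EC50 from sigmoid fits of at least six concentrations in triplicate, 3-5 independent curves.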

[6] = target: GABA-A receptor; anion channel (Rattus norvegicus) (UniProt O09028+P15431+P18506+P18508+P19969+P20236+P23574+P23576+P28471+P28473+P30191+P62813+P63079+P63138+Q91ZM7+Q9ES14); assay: Inhibition of [35S]TBPS binding to GABA-A receptor in Wistar rat brain membrane at 10 uM; assay type: cell membranes
Outline: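 Whole-brain membranes from adult male Wistar rats in 20 mM KH2PO4/200 mM KCl, pH 7.4. Incubated 60 min at 37 °C with 2 nM [35S]TBPS, 1 µM GABA and steroid. Nonspecific binding defined with 200 µM picrotoxinin. Results expressed as % of DMSO controls.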

[7] = target: T1, GABA-A receptor; anion channel (Mus musculus); assay: as §3; assay type: protein-complex assay; outline: as §4
Cortical neurone [8] = assay: Loss of viability of cortical neuron at 100 uM after 72 hrs; assay type: functional, cell-based; conditions: Mus musculus; outline: as §2

Compound	Activity [4] [%]	Activity [7]	further results
CC(=O)[C@H]1CC[C@H]2[C@@H]3C[C@H]4C[C@H](O)CC[C@]4(C)[C@H]3CC[C@]12C	199		Activity [1]: 1.7%; Activity (Cortical neurone [2]): inactive; Activity (Cortical neurone [3]): inactive; Log EC50 [5]: -6.61; inhibition [6]: 33%
CC(=O)[C@H]1CC[C@H]2[C@@H]3CN[C@H]4C[C@H](O)CC[C@]4(C)[C@H]3CC[C@]12C	86	inactive	
CC(=O)[C@H]1CC[C@H]2[C@@H]3CC=C4C[C@H](O)CC[C@]4(C)[C@H]3CC[C@]12C	131		
CC(=O)[C@H]1CC[C@H]2[C@@H]3[C@@H]4O[C@@]45C[C@H](O)CC[C@]5(C)[C@H]3CC[C@]12C	103	inactive	
CC(=O)[C@H]1CC[C@H]2[C@@H]3CC[C@@H]4C[C@H](O)CC[C@]4(C)[C@H]3CC[C@]12C [ELTANOLONE]	162		Log EC50 [5]: -5.93
CC(=O)[C@H]1CC[C@H]2[C@@H]3C(=O)N[C@H]4C[C@H](O)CC[C@]4(C)[C@H]3CC[C@]12C	81	inactive	
CC(=O)[C@H]1CC[C@H]2[C@@H]3CC[C@H]4C[C@H](O)CC[C@]4(C)[C@H]3CC[C@]12C [BREXANOLONE]	164		Activity (Cortical neurone [8]): Active; Activity (Cortical neurone [2]): inactive; Activity (Cortical neurone [3]): inactive; Log EC50 [5]: -6.06
CC(=O)[C@H]1CC[C@H]2[C@@H]3[C@H]4O[C@]45C[C@H](O)CC[C@]5(C)[C@H]3CC[C@]12C	104	inactive	
CC(=O)[C@H]1CC[C@H]2[C@@H]3CC(=O)[C@H]4C[C@H](O)CC[C@]4(C)[C@H]3CC[C@]12C	100	inactive	
CC(=O)[C@H]1CC[C@H]2[C@@H]3C[C@@H]4C[C@H](O)CC[C@]4(C)[C@H]3CC[C@]12C	172		Activity [1]: 1.7%; Activity (Cortical neurone [2]): inactive; Activity (Cortical neurone [3]): inactive; Log EC50 [5]: -6.03
CC(=O)[C@H]1CC[C@H]2[C@@H]3C(=O)[C@H]4C[C@H](O)CC[C@]4(C)[C@H]3CC[C@]12C	82	inactive	
CC(=O)[C@H]1CC[C@H]2[C@@H]3[C@H]4O[C@]45C[C@@H](O)CC[C@]5(C)[C@H]3CC[C@]12C	99	inactive	
CC(=O)[C@H]1CC[C@H]2[C@@H]3C(=O)C[C@H]4C[C@H](O)CC[C@]4(C)[C@H]3CC[C@]12C	90	inactive	
CC(=O)[C@H]1CC[C@H]2[C@H]3C(=C4CC[C@@H](O)C[C@@]4(C)[C@H]3O)CC[C@]12C	76	inactive	
